Active and inactive are the calls of the source. The rule behind the calls is not given here.
What was measured:
Rattus norvegicus [1] = species: Rattus norvegicus; experiment: Displacement of [3H]-BTX-B from neuronal voltage-gated sodium channel binding site 2 in rat hippocampal neurons at 40 uM; type: tissue-based; settings: Hippocampus
How it was run: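 Inhibition of specifically bound [3H]-BTX-B measured at a single concentration of 40 μM, run in duplicate, and expressed as percent inhibition.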

[2] = Displacement of [3H]-BTX-B from neuronal voltage-gated sodium channel binding site 2 in rat hippocampal neurons; type: tissue-based, Hippocampus
Rattus norvegicus [3] = species: Rattus norvegicus; experiment: Inhibition of voltage-gated sodium channel in rat hippocampal neurons assessed as blocked of sodium current elicited at -10 mV for […] from holding potential -90 mV at 50 uM measured after washout by patch clamp method; type: tissue-based; settings: Hippocampus
How it was run: (§1)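 Hippocampi from E18 rat embryos were trypsin-dissociated and plated on poly-L-lysine coverslips, then kept over a glial monolayer in serum-free MEM with N2 for up to 4 weeks. Whole-cell patch clamp was used. Bath (mM): NaCl 30, choline Cl 110, TEA-Cl 30, CdCl2 0.1, pH 7.3. Cells were held at −90 mV for 5 min first. Tonic current block was measured at 50 μM (n=5–7), followed by washout.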

Rattus norvegicus [4] = species: Rattus norvegicus; experiment: Inhibition of voltage-gated sodium channel in rat hippocampal neurons assessed as blocked of sodium current elicited at -10 mV for […] from holding potential -90 mV at 50 uM by patch clamp method; type: tissue-based; design: scale not given: the % may be the effect or the level left; settings: Hippocampus; how it was run: as §1

SMILES | Activity (Rattus norvegicus [1]) | IC50 [2] | Activity (Rattus norvegicus [3]) | Activity (Rattus norvegicus [4])
CC(C)c1cc(C(O)(C(N)=O)C(F)(F)F)cc(C(C)C)c1O (stereo unspecified) | 24.5% | – | – | –
CC(C)c1cc(CCCCCCC(O)(C(N)=O)C(F)(F)F)cc(C(C)C)c1O (stereo unspecified) | 71.4% | 5.7 µM | inactive | –
CC(C)c1cc(CCCCC(O)(C(N)=O)C(F)(F)F)cc(C(C)C)c1O (stereo unspecified) | 67.1% | 22 µM | inactive | 59%
CC(C)c1cc(C2(C(F)(F)F)NC(=O)NC2=O)cc(C(C)C)c1O (stereo unspecified) | 55.1% | – | – | –
CC(C)c1cccc(C(C)C)c1O | 16.6% | – | – | –
NC(=O)C(O)(c1ccccc1)C(F)(F)F (stereo unspecified) | 6.8% | – | – | –

From ChEMBL document CHEMBL1152603, “Comparative molecular field analysis and synthetic validation of a hydroxyamide-propofol binding and functional block of neuronal voltage-dependent sodium channels” (Bioorg Med Chem, 2009)
